# Published values gathered from unrelated publications.
# Protocols differ between the studies behind these lines.
# Target: Bone morphogenetic protein receptor type-2 (BMPR2, Homo sapiens, UniProt Q13873)
# Sequence (Q13873 27-1038, as in one of the studies): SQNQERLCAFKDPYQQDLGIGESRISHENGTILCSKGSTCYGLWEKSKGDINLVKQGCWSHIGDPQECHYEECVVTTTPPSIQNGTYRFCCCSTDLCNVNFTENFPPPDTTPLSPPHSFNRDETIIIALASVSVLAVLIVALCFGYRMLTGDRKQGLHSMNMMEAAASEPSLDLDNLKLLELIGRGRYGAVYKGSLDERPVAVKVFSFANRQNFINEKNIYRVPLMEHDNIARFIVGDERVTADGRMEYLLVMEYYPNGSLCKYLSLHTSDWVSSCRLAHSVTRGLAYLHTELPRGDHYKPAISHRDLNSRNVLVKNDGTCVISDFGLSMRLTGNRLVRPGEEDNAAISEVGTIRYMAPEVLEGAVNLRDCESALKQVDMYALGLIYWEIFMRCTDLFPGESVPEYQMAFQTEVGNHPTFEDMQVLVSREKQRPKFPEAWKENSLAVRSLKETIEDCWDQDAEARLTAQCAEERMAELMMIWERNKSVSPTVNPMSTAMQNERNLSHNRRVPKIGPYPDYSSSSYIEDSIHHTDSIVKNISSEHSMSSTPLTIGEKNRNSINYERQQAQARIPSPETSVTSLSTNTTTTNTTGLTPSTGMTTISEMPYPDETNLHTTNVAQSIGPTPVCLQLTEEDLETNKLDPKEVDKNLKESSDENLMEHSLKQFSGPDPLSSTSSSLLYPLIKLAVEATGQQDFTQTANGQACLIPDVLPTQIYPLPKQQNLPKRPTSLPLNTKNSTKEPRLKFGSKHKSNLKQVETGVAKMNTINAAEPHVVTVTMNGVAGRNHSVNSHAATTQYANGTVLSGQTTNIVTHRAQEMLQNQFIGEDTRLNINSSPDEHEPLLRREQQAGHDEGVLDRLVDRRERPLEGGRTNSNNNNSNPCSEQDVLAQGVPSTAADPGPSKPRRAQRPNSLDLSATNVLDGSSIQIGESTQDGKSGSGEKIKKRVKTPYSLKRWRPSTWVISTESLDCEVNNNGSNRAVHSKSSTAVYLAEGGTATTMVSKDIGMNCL
Structure (SMILES),effect on,action,technique,concentration,endpoint,result
N#CC1c2c([nH]c3c(Cl)c(Cl)ccc23)C(=O)NC12CCCCC2 (racemic),thermal stability,,DSF,10 µM,ΔTm,0.7 °C
CN1CC(Oc2cnc(C#N)cc2-c2ccn3nc(NC(=O)C4CC4)cc3c2)C1,enzyme activity,inhibitor,,1 µM,inhibition,1%
CS(=O)(=O)Nc1cccc(-c2csc(NC(=O)CSc3nc4nccnc4c(=O)n3CCc3ccccc3)n2)c1,enzyme activity,inhibitor,,10 µM,inhibition,3%
O=C(NCCCC1CCCCC1)c1ccc(CNC(=O)c2cnn(-c3ccccc3)c2C(F)(F)F)cc1,cell-free assay,,competition with immobilised ligand,0.1 µM,remaining binding,100%
O=C(Nc1cnn(-c2csc(C(=O)NC3COC3)c2)c1)Nc1c(F)cccc1Cl,enzyme activity,inhibitor,,5 µM,remaining activity,77.2%
Nc1ncnc2occ(-c3ccc(NC(=O)Nc4cc(C(F)(F)F)ccc4F)cc3)c12,cell-free assay,,,20 µM,remaining signal,60%
COc1cc(-c2cn(C3CCc4c(F)cccc4N(CC(F)(F)F)C3=O)nn2)ccc1-n1cnc(C)c1 (stereo not drawn),cell-free assay,,competition with immobilised ligand,1 µM,remaining binding,100%
Cn1c2c(c3ccc(Cl)c(Cl)c31)C(C#N)C(C)(C)NC2=O (stereo not drawn),thermal stability,,DSF,10 µM,ΔTm,1.4 °C
Cc1nccc(COC(=O)N2C[C@@H]3[C@@H](CNC(=O)c4ccc5[nH]nnc5c4)[C@@H]3C2)n1,cell-free assay,,competition with immobilised ligand,1 µM,remaining binding,81%
Cn1cncc1C1=CN(c2ncnc3[nH]cnc23)CCS1,enzyme activity,inhibitor,radiometric,2 µM,inhibition,74%
Cn1nc(C(F)(F)F)cc1-c1cnc(N2CCc3cc(S(=O)(=O)Nc4c(F)cc(Cl)cc4F)cc(N4CCCC4=O)c32)nc1,cell-free assay,,competition with immobilised ligand,1 µM,remaining binding,77%
Cn1c2c(c3ccc(Cl)c(Cl)c31)C(C#N)C1(CCOCC1)NC2=O (stereo not drawn),thermal stability,,DSF,10 µM,ΔTm,0.9 °C
